According to article PMC12671527 (Research in Pharmaceutical Sciences, 2025):
Converted amounts (≈) assume the structure as drawn.

How the values were obtained:
Format in all cases: cell-based
[1] = test system: Klebsiella pneumoniae ATCC 2814; test: MIC and MBC, broth microdilution; conditions: ATCC2814, 18 h
Method in brief: (§1)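 Broth microdilution per CLSI. Isolates were revived from glycerol stocks, grown overnight in Mueller-Hinton broth and diluted to 10^6 CFU/mL, then mixed with equal volumes of serially diluted test compound, six wells per concentration. Plates ran 18 h at 37 °C with growth read at OD 570 nm; MIC was the lowest inhibiting concentration. MBC: clear wells streaked on agar for 24 h, 99.9% kill. Triplicate experiments. SI = MDCK IC50/MIC.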

[2] = test system: Staphylococcus epidermidis ATCC 700565; test: Synergistic studies, broth microdilution checkerboard; conditions: levofloxacin combined with UP5, checkerboard, first no-growth well, triplicate
Method in brief: (§2)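 Checkerboard broth microdilution in Mueller-Hinton broth. Each well held graded concentrations of the peptide and levofloxacin in crossed combination, plus inoculum at 10^6 CFU/mL before mixing. Plates ran 18 h at 37 °C with growth read at OD 570 nm. Combination MICs were determined in triplicate. FIC = sum of combined/alone MIC ratios, with 100 µM used as the denominator when the solo MIC exceeded 100 µM.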

[3] = test system: Enterococcus faecium ATCC 2316; test: MIC and MBC, broth microdilution; conditions: ATCC2316, 18 h
Method in brief: as §1

[4] = test system: Staphylococcus epidermidis ATCC 700565; test: MIC and MBC, broth microdilution; conditions: ATCC700565, 18 h
Method in brief: as §1

[5] = test system: Pseudomonas aeruginosa ATCC 3197; test: MIC and MBC, broth microdilution; conditions: ATCC3197, 18 h
Method in brief: as §1

[6] = test system: Enterococcus faecium ATCC 2316; test: Synergistic studies, broth microdilution checkerboard; conditions: levofloxacin combined with UP5, checkerboard, first no-growth well, triplicate
Method in brief: as §2

[7] = test system: Klebsiella pneumoniae ATCC 2814; test: as above; conditions: levofloxacin combined with UP5, checkerboard, first no-growth well, triplicate
Method in brief: as §2

[8] = test system: Acinetobacter baumannii ATCC 1799; test: as above; conditions: levofloxacin combined with UP5, checkerboard, first no-growth well, triplicate
Method in brief: as §2

[9] = test system: Staphylococcus aureus ATCC BAA-44; test: as above; conditions: levofloxacin combined with UP5, checkerboard, first no-growth well, triplicate
Method in brief: as §2

[10] = test system: Pseudomonas aeruginosa ATCC 3197; test: Synergistic studies, broth microdilution checkerboard; conditions: levofloxacin combined with UP5, checkerboard, first no-growth well, triplicate
[11] = test system: Acinetobacter baumannii ATCC 1799; test: MIC and MBC, broth microdilution; conditions: ATCC1799, 18 h
Method in brief: as §1

MIC [1]: > 100 µM
MIC in combination, Levofloxacin [2]: 6.25 µM
MIC [3]: 50 µM (≈ 18.1 µg/mL)
MIC [4]: 25 µM (≈ 9.03 µg/mL)
MIC [5]: 25 µM (≈ 9.03 µg/mL)
MIC in combination, Levofloxacin [6]: 12.5 µM
MIC in combination, Levofloxacin [7]: 25 µM
MIC in combination, Levofloxacin [8]: 12.5 µM
MIC in combination, Levofloxacin [9]: 12.5 µM
MIC in combination, Levofloxacin [10]: 12.5 µM
MIC [11]: > 100 µM
SMILES: C[C@H]1COc2c(N3CCN(C)CC3)c(F)cc3c(=O)c(C(=O)O)cn1c23 [Levofloxacin, levofloxacin]
